Consider six molecules from ChEMBL document CHEMBL1147363, “Inhibitory effect of carnosic acid on HIV-1 protease in cell-free assays [corrected]” (J Nat Prod, 1993).

The target in data set [1] is Protease (Human immunodeficiency virus 1) (UniProt Q9YQ12). Put plainly: Inhibition of HIV1 recombinant protease expressed in Escherichia coli BL21 (DE3) cells by SDS-PAGE.
Another data set concerns the target T1, Cathepsin D (Bos taurus) (UniProt P80209).
T1 sequence (whole entry): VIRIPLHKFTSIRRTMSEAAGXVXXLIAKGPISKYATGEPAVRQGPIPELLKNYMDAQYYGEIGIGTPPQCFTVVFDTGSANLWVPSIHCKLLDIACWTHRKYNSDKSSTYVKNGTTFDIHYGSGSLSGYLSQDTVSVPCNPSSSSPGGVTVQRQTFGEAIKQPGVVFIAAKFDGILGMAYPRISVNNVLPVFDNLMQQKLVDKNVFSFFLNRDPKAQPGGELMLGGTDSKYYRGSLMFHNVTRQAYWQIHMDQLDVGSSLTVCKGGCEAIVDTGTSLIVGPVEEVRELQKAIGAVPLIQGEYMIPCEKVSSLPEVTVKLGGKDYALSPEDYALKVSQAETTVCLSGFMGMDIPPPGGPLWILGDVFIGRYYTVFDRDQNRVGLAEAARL
As to the kind of experiment: Inhibition of bovine spleen cathepsin D up to 10 ug/ml. Put shortly:
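Cathepsin D purified from bovine spleen, 40 nM final. Compound (DMSO stock diluted in 0.1 M Na acetate pH 3.5) preincubated with enzyme 10 min. 2% hemoglobin substrate added, 10 min at 37°. Stopped with 0.33 M trichloroacetic acid. Soluble products treated with NaOH and Folin-Ciocalteu reagent; absorbance read at 750 nm. Tested up to 10 μg/ml.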

For data set [2], the system named is Human immunodeficiency virus 1. As to the kind of experiment: Antiviral activity against HIV1 replication infected in human MT2 cells assessed as reduction in plaque formation after 3 days by MTT assay. Conditions: Human immunodeficiency virus 1, MT2, 72 h. It is filed as functional. Put shortly: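 MT-2 cells pretreated 30 min at room temperature with compound (DMSO stock diluted in RPMI), infected with HIV-1 (3b or rf) 1 h at 36°, washed, then grown 3 days in compound-containing RPMI. Progeny titre measured by plaque assay on poly-L-lysine-coated MT-2 monolayers under agarose overlays, stained with MTT. Activity expressed as percent reduction in titre versus untreated virus; IC90 reported.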

A further data set relates to H9. Put plainly: Cytotoxicity against human H9 cells after 3 or 5 days by XTT assay. The following applies: h9, 120 h. It is filed as cell-based. Summed up:
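Cells seeded at 1×10^5 per well with graded compound concentrations and grown at 36° for 3 or 5 days depending on cell type. XTT (1 mg/ml, with 0.025 mM phenazine methosulfate) added, 1 h at 36°, OD450 read. TC90 is the concentration giving 90% reduction in viable cells.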
(Tetrazolium assays rely on reduction of a dye to a coloured formazan, in cell work by metabolically active cells.)

The species entered for a further data set is Sus scrofa. Put plainly: Inhibition of pig pepsin up to 10 ug/ml. Summed up:
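Porcine pepsin, 40 nM final. Compound stock diluted in 0.01 M HCl and preincubated with enzyme 10 min at room temperature. 2% hemoglobin substrate (pH 1.8) added, 10 min at 37°. Stopped with 0.33 M TCA; activity by modified Anson hemoglobin method. Tested up to 10 μg/ml.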

In brackets after ≈: the same amount, converted by molar mass. Activity calls are given as the source filed them. No cut-off for these calls is given here. Bounds are passed on as bounds.

Chain of Protease (Human immunodeficiency virus 1) (Q9YQ12 as listed by the source): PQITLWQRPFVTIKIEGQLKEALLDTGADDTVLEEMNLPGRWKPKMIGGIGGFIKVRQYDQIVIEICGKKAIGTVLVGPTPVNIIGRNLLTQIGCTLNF

What is called IC90 is the concentration at which the effect reaches the 90% level. With `CC(C)c1cc2c(c(O)c1O)[C@@]1(C(=O)O)CCCC(C)(C)[C@@H]1CC2` [CARNOSIC ACID], the results for the IC90 in data set [1] and in data set [2] were 0.08 µg/mL and 0.32 µg/mL (≈ 0.963 µM), respectively. For the same molecule, the result at Cathepsin D (Bos taurus) and in the data set filed under Sus scrofa was inactive. In the data set on H9, this molecule registered a TC90 of 0.36 µg/mL (≈ 1.08 µM).

As to `COc1c(C(C)C)cc2c(c1OC)[C@@]13CCCC(C)(C)[C@@H]1C[C@@H]2OC3=O`, the IC90 in data set [1] is over 10 µg/mL. In addition, the result on Cathepsin D (Bos taurus) and in the data set listed under Sus scrofa was inactive.

Take `CCO[C@H]1c2cc(C(C)C)c(O)c(O)c2[C@@]23CCCC(C)(C)[C@@H]2[C@@H]1OC3=O`: the IC90 in data set [1] is 1.7 µg/mL. Besides, the result on Cathepsin D (Bos taurus) and in the data set listed under Sus scrofa was inactive.

In the case of `CC(C)c1cc2c(c(O)c1O)[C@@]13CCCC(C)(C)[C@@H]1C[C@@H]2OC3=O`, the IC90 in data set [1] is over 10 µg/mL. For the same molecule, the result on Cathepsin D (Bos taurus) and in the data set listed under Sus scrofa was inactive.

On to `CC(C)c1cc2c(c(O)c1O)[C@@]13CCCC(C)(C)[C@@H]1[C@H](OC3=O)[C@H]2O`, for which the IC90 in data set [1] was determined as 0.6 µg/mL. Besides, the result at Cathepsin D (Bos taurus) and in the data set listed under Sus scrofa was inactive.

For `CO[C@H]1c2cc(C(C)C)c(O)c(O)c2[C@@]23CCCC(C)(C)[C@@H]2[C@@H]1OC3=O`, the IC90 in data set [1] is 1.5 µg/mL. Further, the outcome on Cathepsin D (Bos taurus) and in the data set listed under Sus scrofa was inactive.
